Read-outs that look alike come from different tables or passages of the source.
Key:
mNG-SARS-CoV-2 [1] = experiment: microbe, parasite or virus in culture; format: cell-based; settings: for % Inhibition: 50 µM; for inhibition at 50 µM: Severe acute respiratory syndrome coronavirus 2, Calu-3
mNG-SARS-CoV-2 [2] = experiment: microbe, parasite or virus in culture; format: cell-based
Calu-3 cells = experiment: PrestoBlue cytotoxicity assay; format: cell-based, human; settings: Calu-3, 48 h incubation
Method in brief: (§1)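 Calu-3 cells were grown per ATCC recommendations and seeded in 96-well plates. After 24 h, medium was replaced with serially diluted test compound for 48 h. Cells were then incubated 2 h with 5% PrestoBlue and fluorescence read at ex 555/em 585 nm. Viability was expressed as % of vehicle-treated cells. At least three independent experiments were run.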

SARS-CoV-2 Omicron BA.1 = experiment: dose-response against SARS-CoV-2 Omicron BA.1 in Calu-3 cells; format: cell-based
wild-type SARS-CoV-2 [3] = settings: cited from earlier work
mNG-SARS-CoV-2 [4] = experiment: microbe, parasite or virus in culture; format: cell-based; remark: listed apart in the source
wild-type SARS-CoV-2 [5] = settings: Huh-7.5 cells ref Dittmar et al., 2021; cited from earlier work
[6] = PrestoBlue cytotoxicity assay; format: cell-based, human; settings: human, Calu-3 cells
Method in brief: as §1

3CLpro = 3CLpro (Severe acute respiratory syndrome coronavirus 2, UniProt P0DTD1); experiment: 3CLpro enzymatic assay; format: biochemical, SARS-CoV-2; settings: data not shown
[7] = Severe acute respiratory syndrome coronavirus 2, Calu-3, read-out: BA.1 (EC50) Nuc, Calu-3, nucleocapsid staining
[8] = Severe acute respiratory syndrome coronavirus 2, Calu-3, read-out: BA.1 (EC50) dsRNA, Calu-3, dsRNA staining
[9] = Severe acute respiratory syndrome coronavirus 2, Calu-3

Compound	% Inhibition (mNG-SARS-CoV-2 [1]) [%]	EC50 (mNG-SARS-CoV-2 [2]) [µM]	CC50 (Calu-3 cells) [µM]	other results
2-butylchrysin	95	18	> 100	
CC(C)=CCc1cc([C@@H]2CC(=O)c3c(O)cc(O)c(CC=C(C)C)c3O2)cc(CC=C(C)C)c1O [5-hydroxysophoranone]	100	20.2	> 100	
COc1cc([C@H]2OC[C@]3(O)[C@@H](c4ccc(O)c(OC)c4)OC[C@H]23)ccc1O [8-hydroxypinoresinol]	82	24.4	> 100	
N[C@H](CNc1nc(-c2ccncc2)nc2sc3c(c12)CCCC3)Cc1ccccc1 [CRT0066854]				EC50 (SARS-CoV-2 Omicron BA.1; read-out: BA.1 (EC50) Nuc, Calu-3, nucleocapsid staining): 0.3 µM; EC50 (SARS-CoV-2 Omicron BA.1; read-out: BA.1 (EC50) dsRNA, Calu-3, dsRNA staining): 0.1 µM
CC(C)C[C@H](NC(=O)OCc1ccccc1)C(=O)N[C@@H](CC1CCNC1=O)C(O)S(=O)(=O)O (stereo partly drawn) [GC376]		0.475		EC50 (wild-type SARS-CoV-2 [3]; Vero E6 cells ref Dampalla et al., 2021): 0.23 µM; EC50 (wild-type SARS-CoV-2 [3]; Vero E6 cells ref Fu et al., 2020): 0.7 µM
Cn1c2ccccc2c2c3c(c4c5ccccc5n(CCC#N)c4c21)CNC3=O [Gö6976]				effect on SARS-CoV-2 BA.1 infection (SARS-CoV-2 Omicron BA.1): dramatic increase in susceptibility of cells to SARS-CoV-2 BA.1
COc1ccc2c(c1)c(C1=C(c3c[nH]c4ccccc34)C(=O)NC1=O)cn2CCCN(C)C [Gö6983]				effect on SARS-CoV-2 BA.1 infection (SARS-CoV-2 Omicron BA.1): dramatic increase in susceptibility of cells to SARS-CoV-2 BA.1
C/C=C(/C)C(=O)O[C@H]1C(C)=C[C@]23C(=O)[C@@H](C=C(CO)[C@@H](O)[C@]12O)[C@H]1[C@@H](C[C@H]3C)C1(C)C [PEP 005]				EC50 (SARS-CoV-2 Omicron BA.1; [7]): 0.7 µM; EC50 (SARS-CoV-2 Omicron BA.1; [8]): 1.5 µM
CCC(CC)COC(=O)[C@H](C)N[P@](=O)(OC[C@H]1O[C@@](C#N)(c2ccc3c(N)ncnn23)[C@H](O)[C@@H]1O)Oc1ccccc1 [RDV, remdesivir]				EC50 (mNG-SARS-CoV-2 [4]; Severe acute respiratory syndrome coronavirus 2, Huh-7.5.1, read-out: EC50 (mNG)): 0.0036 µM; EC50 (mNG-SARS-CoV-2 [4]; Severe acute respiratory syndrome coronavirus 2, Huh-7.5.1, read-out: EC50 (nucleocapsid staining)): 0.0076 µM; EC50 (wild-type SARS-CoV-2 [5]): 0.002 µM
CC1(C)C=Cc2c(cc3occ(-c4ccc(O)cc4)c(=O)c3c2O)O1 [alpinumisoflavone]				inhibition at 50 µM (mNG-SARS-CoV-2 [1]): 100%; CC50 at 48 h [6]: > 100 µM
C[C@@H]1CC[C@@]2(OC1)O[C@H]1C[C@H]3[C@@H]4CC[C@@H]5CC(=O)CC[C@]5(C)[C@H]4CC(=O)[C@]3(C)[C@@]1(O)[C@@H]2C [asparacemosone B]	83	4.04	> 100	
CCC/C=C/C=C/C(=O)O[C@H]1/C(=C/C(=O)OC)C[C@H]2C[C@H]([C@@H](C)O)OC(=O)C[C@H](O)C[C@@H]3C[C@H](OC(C)=O)C(C)(C)[C@](O)(C[C@@H]4C/C(=C/C(=O)OC)C[C@H](/C=C/C(C)(C)[C@]1(O)O2)O4)O3 [bryostatin, bryostatin-1]				EC50 (SARS-CoV-2 Omicron BA.1; [7]): 0.222 µM; EC50 (SARS-CoV-2 Omicron BA.1; [8]): 0.523 µM
CC(=O)O[C@H]1CC[C@]2(C)[C@H]3CC[C@]4(C)Oc5cc(C)oc(=O)c5C[C@H]4[C@]3(C)CC[C@H]2C1(C)C [chevalone B]	95	4.47	> 100	
CC(=O)O[C@H]1CC[C@]2(C)[C@H]3CC[C@]4(C)Oc5oc(C)cc(=O)c5C[C@H]4[C@]3(C)CC[C@H]2C1(C)C [chevalone C]	100	4.14	93	
O=c1cc(-c2ccccc2)oc2cc(O)cc(O)c12 [chrysin]				inhibition at 50 µM (mNG-SARS-CoV-2 [1]): 99%; EC50 (mNG-SARS-CoV-2 [2]; [9]): 18.8 µM; CC50 at 48 h [6]: > 100 µM
CC(C)=CCC[C@](C)(O)[C@H]1CC[C@]2(C)[C@@H]1CC[C@@H]1[C@@]3(C)CCC(=O)C(C)(C)[C@@H]3CC[C@]12C [dipterocarpol]		3.05		inhibition at 50 µM (mNG-SARS-CoV-2 [1]): 99%; CC50 at 48 h [6]: > 100 µM

Compound	% Inhibition (mNG-SARS-CoV-2 [1]) [%]	EC50 (mNG-SARS-CoV-2 [2]) [µM]	CC50 (Calu-3 cells) [µM]	other results
CC(C)=CCc1cc(-c2coc3c(CC=C(C)C)c(O)ccc3c2=O)ccc1O [erysubin F]				inhibition at 50 µM (mNG-SARS-CoV-2 [1]): 100%; EC50 (mNG-SARS-CoV-2 [2]; [9]): 45.6 µM; CC50 at 48 h [6]: > 100 µM
C=CC(C)(C)c1[nH]c2ccccc2c1-c1c(O)c(OC)c2c(c1OC)O[C@H]1Nc3ccccc3[C@@]21O [giluterrin]		5.44	72	
CC1(O)O[C@@H](n2c3ccccc3c3c4c(c5c6ccccc6[nH]c5c32)CNC4=O)C[C@@H](N)[C@H]1O (stereo partly drawn) [holyrine B]				activity against 3CLpro (3CLpro): neither holyrine A nor B presented activity against 3CLpro
C=C1C[C@@]23CC[C@H]4[C@@](C)(CCC[C@@]4(C)C(=O)O)[C@@H]2CC[C@@H]1C3 [kaur-16-en-18-oic acid]	100	15.1	> 100	
CC(C)=CCC/C(C)=C/Cc1c(O)cc2oc3c(O)cccc3c(=O)c2c1O [mangostinone]		27.9		inhibition at 50 µM (mNG-SARS-CoV-2 [1]): 92%; CC50 at 48 h [6]: > 100 µM
Cc1cc(O)c(C=O)c2c1C(=O)Oc1c(cc3c(c1C)C(=O)CC(C)(C)O3)O2 [mollicellin B]		6.79		inhibition at 50 µM (mNG-SARS-CoV-2 [1]): 100%; CC50 at 48 h [6]: > 100 µM
COc1c2ccoc2c(OCC=C(C)C)c2oc(=O)ccc12 [phellopterin]		6.35		inhibition at 50 µM (mNG-SARS-CoV-2 [1]): 96%; CC50 at 48 h [6]: 93 µM
CC(=O)O[C@@]12C[C@@H](C)[C@@]3(O)[C@@H](C=C(CO)C[C@]4(O)C(=O)C(C)=C[C@@H]34)[C@@H]1C2(C)C [prostratin]				EC50 (SARS-CoV-2 Omicron BA.1; [7]): 11.6 µM; EC50 (SARS-CoV-2 Omicron BA.1; [8]): 5 µM
C=C1C[C@H]2[C@@](C)(C(=O)C(O)=C3C(C)(C)C(=O)CC[C@@]32C)[C@@H]2C(=O)O[C@@](C)(C(=O)OC)C(=O)[C@@]12C [terretonin A]		7.31		inhibition at 50 µM (mNG-SARS-CoV-2 [1]): 82%; CC50 at 48 h [6]: > 100 µM
COc1cc(-c2cc3c(c(=O)o2)C[C@]2(O)[C@@]4(C)C(=O)C=CC(C)(C)[C@]4(O)CC[C@@]2(C)O3)cc(OC)c1OC [territrem B]		6.64		inhibition at 50 µM (mNG-SARS-CoV-2 [1]): 100%; CC50 at 48 h [6]: > 100 µM
acetyl hyrtiosal	97	1.97	> 100	
artahongkongene B	81	22	> 100	
asparacemosone A	95	20.7	> 100	
crotonolide F	97	8.21	> 100	
knecorticosanone G	100	3.5	> 100	
piperbonin A	100	3.61	> 100	
